Test results from ChEMBL document CHEMBL3351942, “Rexinoids isolated from Sophora tonkinensis with a gene expression profile distinct from the synthetic rexinoid bexarotene” (J Nat Prod, 2014).
One block for each compound: values may come before it. The source made the active and inactive calls. No cut-off for these calls is given here.

Columns and labels:
[1] = target: T1, Retinoic acid receptor RXR-alpha (Homo sapiens) (UniProt P19793); assay: (§1) Agonist activity at human RXR-alpha expressed in HEK293 cells coexpressing with pCMX-beta-gal after 24 to 48 hrs by luciferase reporter gene assay; format: cell-based
T1 sequence (whole entry): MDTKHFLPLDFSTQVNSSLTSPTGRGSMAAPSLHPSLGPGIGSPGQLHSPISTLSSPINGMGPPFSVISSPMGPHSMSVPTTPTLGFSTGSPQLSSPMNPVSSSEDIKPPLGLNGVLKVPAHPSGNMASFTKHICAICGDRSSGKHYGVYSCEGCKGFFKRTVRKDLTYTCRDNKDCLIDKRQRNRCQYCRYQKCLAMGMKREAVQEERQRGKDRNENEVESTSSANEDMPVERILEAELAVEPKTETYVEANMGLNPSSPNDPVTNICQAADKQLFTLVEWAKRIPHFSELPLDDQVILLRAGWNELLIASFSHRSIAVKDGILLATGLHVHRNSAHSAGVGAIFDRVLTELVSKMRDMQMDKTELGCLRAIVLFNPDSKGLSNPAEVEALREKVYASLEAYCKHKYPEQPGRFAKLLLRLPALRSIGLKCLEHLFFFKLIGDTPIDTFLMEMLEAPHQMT
Outline: (§2)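 HEK293 cells transfected by calcium phosphate with 60 ng pCMX-hRXR-α, 150 ng CRBPII-tk-Luc and 30 ng pCMX-β-gal plus carrier pUC18 (600 ng DNA per well). After 8 h the cells were washed and exposed to compound in medium with 10% FBS for 24−48 h. Luciferase was normalized to β-galactosidase. Triplicate or quadruplicate; representative of three independent experiments; EC50 from dose-response.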

[2] = target: T2, Retinoic acid receptor RXR-alpha (Homo sapiens, UniProt P19793); assay: as §1; format: cell-based; outline: as §2
T2 sequence (P19793 whole entry): T1 sequence (whole entry)

[3] = target: T1, Retinoic acid receptor RXR-alpha (Homo sapiens); assay: Agonist activity at human RXR-alpha expressed in HEK293 cells coexpressing with pCMX-beta-gal at 10 uM after 24 to 48 hrs by luciferase reporter gene assay in presence of PA452 pan-antagonist; format: cell-based
Outline: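 RXRα reporter in HEK293: cotransfected with RXRα expression vector, luciferase reporter and pCMX-β-gal. Eight hours after transfection, cells were treated with test compound at 10 μM with or without the RXR pan-antagonist PA452 (10 μM). Luciferase was normalized to β-galactosidase. Means ± SD of three determinants; representative of three experiments; one-way ANOVA with Bonferroni's t-test.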

[4] = target: T1, Retinoic acid receptor RXR-alpha (Homo sapiens); assay: Binding affinity to RXRalpha (unknown origin) by receptor-SRC1 cofactor complex formation assay
Outline: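 Ligand-dependent binding of RXR isotype to coactivator SRC-1 in an NR cofactor kit, detected with HRP-conjugated anti-RXR antibody at OD450. The full agonist CD3254 defined 100% and vehicle 0%. Efficacy was taken as maximum B/Bmax% and potency as EC50.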

[5] = target: T1, Retinoic acid receptor RXR-alpha (Homo sapiens); assay: Agonist activity at human RXR-alpha expressed in HEK293 cells coexpressing with pCMX-beta-gal at 10 uM after 24 to 48 hrs by luciferase reporter gene assay; format: cell-based
[6] = Activation of LXR in mouse C2C12 cells assessed as induction of ApoE mRNA expression at 1 uM after 24 hrs in presence of T0901317 by quantitative RT-PCR analysis; format: cell-based
Outline: (§3)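 C2C12 myoblasts grown in DMEM/10% FBS, differentiated at confluence in 2% horse serum, medium changed every other day for 5 days; myotubes treated 24 h with or without T0901317 (1 μM). Total RNA, DNase-treated, oligo(dT) RT from 0.5 μg, SYBR green qPCR; normalized to β-actin (delta-delta Ct), fold over vehicle; mean ± SD of four determinants, one of two experiments.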

[7] = Activation of LXR in mouse C2C12 cells assessed as induction of ApoD mRNA expression at 1 uM after 24 hrs in presence of T0901317 by quantitative RT-PCR analysis; format: cell-based; outline: as §3
[8] = target: T3, Peroxisome proliferator-activated receptor delta (Mus musculus) (UniProt P35396); assay: Activation of PPARdelta in mouse C2C12 cells assessed as induction of CPT1A mRNA expression at 1 uM after 24 hrs by quantitative RT-PCR analysis; format: cell-based
T3 sequence (whole entry): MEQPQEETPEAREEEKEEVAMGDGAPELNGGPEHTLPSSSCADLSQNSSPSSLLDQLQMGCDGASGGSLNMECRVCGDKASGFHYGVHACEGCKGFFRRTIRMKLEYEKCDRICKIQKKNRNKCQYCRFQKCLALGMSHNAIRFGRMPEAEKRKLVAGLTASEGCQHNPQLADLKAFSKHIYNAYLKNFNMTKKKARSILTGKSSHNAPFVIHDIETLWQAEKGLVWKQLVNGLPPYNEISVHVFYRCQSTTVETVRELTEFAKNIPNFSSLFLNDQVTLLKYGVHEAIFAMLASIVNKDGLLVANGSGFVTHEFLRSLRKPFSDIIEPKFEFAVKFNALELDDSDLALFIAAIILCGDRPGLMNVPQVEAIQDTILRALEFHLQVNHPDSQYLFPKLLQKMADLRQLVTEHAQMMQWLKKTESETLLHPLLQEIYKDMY
Outline: (§4)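 Differentiated C2C12 myotubes (2% horse serum, 5 days) exposed 24 h with or without PPARδ agonist GW501516 (1 μM). mRNA quantified by SYBR green real-time RT-PCR, normalized to β-actin by delta-delta Ct, and expressed as fold induction vs vehicle; means ± SD of four determinants from one of two independent experiments; one-way ANOVA with Bonferroni.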

[9] = Activation of LXR in mouse C2C12 cells assessed as induction of lipoprotein lipase mRNA expression at 1 uM after 24 hrs in presence of T0901317 by quantitative RT-PCR analysis; format: cell-based; outline: as §3
3T3-L1 = assay: Activation of PPARgamma/RXR heterodimer in mouse 3T3-L1 cell assessed as induction of adipogenesis at 1 uM after 6 days by Oil red O-staining; format: cell-based
Outline: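 3T3-L1 cells grown to confluence, 2 days later induced 48 h with 10% FBS, 5 μg/mL insulin, 0.25 μM dexamethasone, 0.5 mM IBMX, then 48 h insulin-only medium; compounds in DMSO added to postdifferentiation medium for 4 days. Formalin-fixed (10%, 1 h, RT), stained with Oil red O, washed, visualized.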

[10] = target: T3, Peroxisome proliferator-activated receptor delta (Mus musculus); assay: Activation of PPARdelta in mouse C2C12 cells assessed as induction of FABP3 mRNA expression at 1 uM after 24 hrs in presence of GW501516 by quantitative RT-PCR analysis; format: cell-based; outline: as §4
Homo sapiens = species: Homo sapiens; assay: Activation of RXR/VDR heterodimer in human hepatoma cells assessed as increase in CYP24A1 mRNA level at 1 uM by quantitative RT-PCR analysis; format: cell-based
Outline: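 HLE hepatoma cells treated 24 h with or without VD3 (0.1 μM); CYP24A1 mRNA by SYBR green qRT-PCR normalized to β-actin (delta-delta Ct), fold over vehicle; means ± SD of three determinants, representative of three experiments.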

[11] = Activation of LXR in mouse C2C12 cells assessed as induction of SREBP1 mRNA expression at 1 uM after 24 hrs in presence of T0901317 by quantitative RT-PCR analysis; format: cell-based; outline: as §3
[12] = target: T3, Peroxisome proliferator-activated receptor delta (Mus musculus); assay: Activation of PPARdelta in mouse C2C12 cells assessed as induction of ANGPTL4 mRNA expression at 1 uM after 24 hrs by quantitative RT-PCR analysis; format: cell-based; outline: as §4
[13] = Activation of LXR in mouse C2C12 cells assessed as induction of ABCA1 mRNA expression at 1 uM after 24 hrs in presence of T0901317 by quantitative RT-PCR analysis; format: cell-based; outline: as §3
[14] = target: T3, Peroxisome proliferator-activated receptor delta (Mus musculus); assay: Activation of PPARdelta in mouse C2C12 cells assessed as induction of FABP3 mRNA expression at 1 uM after 24 hrs by quantitative RT-PCR analysis; format: cell-based; outline: as §4
F9 [15] = assay: Activation of RXR/RAR heterodimer in mouse F9 cells assessed as increase in CYP26A1 mRNA level at 1 uM by quantitative RT-PCR analysis; format: cell-based
Outline: (§5)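 F9 teratocarcinoma cells on 0.2% gelatin-coated dishes in DMEM/10% FBS; 24 h exposure with or without atRA (0.1 μM). CYP26A1 mRNA by qRT-PCR normalized to β-actin, fold vs vehicle; means ± SD of three determinants, one of three experiments; ANOVA/Bonferroni.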

RAW264.7 [16] = assay: Activation of RXR/LXR heterodimer in mouse RAW264.7 cells assessed as potentiation of T0901317-induced increase in ABCA1 mRNA level at 1 uM by quantitative RT-PCR analysis; format: cell-based
Outline: (§6)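 RAW264.7 macrophages in DMEM/10% FBS, exposed 24 h with or without LXR agonist T0901317; ABCA1 mRNA by SYBR green qRT-PCR, β-actin-normalized, fold vs vehicle; means ± SD of three determinants, one of three independent experiments; one-way ANOVA, Bonferroni.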

[17] = Activation of LXR in mouse C2C12 cells assessed as induction of FAS mRNA expression at 1 uM after 24 hrs in presence of T0901317 by quantitative RT-PCR analysis; format: cell-based; outline: as §3
RAW264.7 [18] = assay: Activation of RXR/LXR heterodimer in mouse RAW264.7 cells assessed as increase in ABCA1 mRNA level at 1 uM by quantitative RT-PCR analysis; format: cell-based; outline: as §6
F9 [19] = assay: Activation of RXR/RAR heterodimer in mouse F9 cells assessed as increase in CYP26A1 mRNA level at 1 uM by quantitative RT-PCR analysis in presence of atRA; format: cell-based; outline: as §5
[20] = Activation of LXR in mouse C2C12 cells assessed as induction of lipoprotein lipase mRNA expression at 1 uM after 24 hrs by quantitative RT-PCR analysis; format: cell-based; outline: as §3

- ED50 [1]: 11.8 µM
Structure (SMILES): C=CCc1ccc(O)c(-c2ccc(O)c(CC=C)c2)c1

- EC50 [2]: 0.78 µM
- Activity [1]: Dose-dependent effect
- Activity [3]: inactive
- Activity [4]: inactive
Structure (SMILES): CC(C)=CCc1cc([C@@H]2CC(=O)c3ccc(O)c(CC=C(C)C)c3O2)cc2c1OC(C)(C)C(O)C2 (stereo partly specified)

- Activity [5]: inactive
Structure (SMILES): CC(C)=CCc1cc([C@@H]2CC(=O)c3ccc(O)c(CC=C(C)C)c3O2)cc(CC=C(C)C)c1O

- ED50 [1]: 3 µM
Structure (SMILES): CC(C)CCC[C@@H](C)CCC[C@@H](C)CCCC(C)CC(=O)O (stereo partly specified)

- ED50 [1]: 4.9 µM
Structure (SMILES): C=C1C(=O)O[C@H]2C[C@@H](C)[C@@H]3C=CC(=O)[C@@]3(C)[C@@H](OC(C)=O)[C@H]12

- ED50 [1]: 50 µM
Structure (SMILES): CC/C=C\C/C=C\C/C=C\C/C=C\C/C=C\C/C=C\CCC(=O)O

- Activity [8]: Active
- Activity [10]: Active
- Activity [12]: Active
- Activity [14]: Active
Structure (SMILES): C=C(c1ccc(C(=O)O)cc1)c1cc2c(cc1C)C(C)(C)CCC2(C)C
- Activity [6]: Active
- Activity [7]: Active
- Activity [9]: inactive
- Activity (3T3-L1): Active
- Activity (Homo sapiens): Active
- Activity [11]: Active
- Activity [13]: Active
- Activity (F9 [15]): Active
- Activity (RAW264.7 [16]): Active
- Activity [17]: Active
- Activity (RAW264.7 [18]): Active
- Activity (F9 [19]): Active
- Activity [20]: inactive
